Data on 40 molecules can be found in ChEMBL document CHEMBL3763041, “Design and synthesis of new imidazo[1,2-a]pyridine and imidazo[1,2-a]pyrazine derivatives with antiproliferative activity against melanoma cells” (Eur J Med Chem, 2016).

The nature of test [1]: Antiproliferative activity against human A375P cells expressing BRAF V600E mutant after 72 hrs by CellTiter-Glo assay. Type of test: functional, cell-based. (In general: ATP-based viability assays read luminescence as a measure of living cells.)
For test [2], the target named is Serine/threonine-protein kinase B-raf (Homo sapiens, UniProt P15056). Briefly: Inhibition of wild-type B-Raf (unknown origin) using MEK1 K97M as substrate preincubated for 90 mins followed by substrate addition measured after 1 hr by fluorescence polarization assay. Put shortly: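 After ATP-containing solution was added, the reaction ran 1 h at room temperature. It was stopped with ADP detection mix (EDTA, ADP² antibody, 3 nM ADP Alexa633 tracer).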

Test [3] has as its target Serine/threonine-protein kinase B-raf (Homo sapiens, UniProt P15056, V600E). Briefly: Inhibition of B-Raf V600E mutant (unknown origin) using MEK1 K97M as substrate preincubated for 90 mins followed by substrate addition measured after 1 hr by fluorescence polarization assay. Summed up: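 Reactions used 30 nM B-Raf(V600E) enzyme with MEK1 K97M substrate. Kinase reaction ran 1 h at room temperature after ATP-containing solution was added. It was stopped with ADP detection mix (20 mM HEPES pH 7.5, 40 mM EDTA, 10 mM MgCl₂, 0.02% Brij 35, ADP² antibody, 3 nM ADP Alexa633 tracer).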

Test [4] deals with A549. Briefly: Antiproliferative activity against human A549 cells after 72 hrs by CellTiter-Glo assay. The class given is functional, cell-based. Particulars: A549, 72 h.
Test [5] relates to NCI-H358. Put plainly: Antiproliferative activity against human NCI-H358 cells after 72 hrs by CellTiter-Glo assay. The class given is functional, cell-based. The note with it: NCI-H358, 72 h.
Test [6] in a line: Antiproliferative activity against human PC9 cells after 72 hrs by CellTiter-Glo assay. The class given is functional, cell-based. Particulars: PC-9, 72 h.
Test [7] in a line: Antiproliferative activity against human PC-9ER cells after 72 hrs by CellTiter-Glo assay. Type of test: functional, cell-based.
Test [8] is described as follows: Antiproliferative activity against human HCT116 cells after 72 hrs by CellTiter-Glo assay. The class given is functional, cell-based. The note with it: HCT-116, 72 h.
A short description of test [9]: Antiproliferative activity against human HKE3 cells after 72 hrs by CellTiter-Glo assay. The class given is functional, cell-based. Particulars: HKE3, 72 h.

Serine/threonine-protein kinase B-raf (Homo sapiens, UniProt P15056), sequence (P15056 whole entry): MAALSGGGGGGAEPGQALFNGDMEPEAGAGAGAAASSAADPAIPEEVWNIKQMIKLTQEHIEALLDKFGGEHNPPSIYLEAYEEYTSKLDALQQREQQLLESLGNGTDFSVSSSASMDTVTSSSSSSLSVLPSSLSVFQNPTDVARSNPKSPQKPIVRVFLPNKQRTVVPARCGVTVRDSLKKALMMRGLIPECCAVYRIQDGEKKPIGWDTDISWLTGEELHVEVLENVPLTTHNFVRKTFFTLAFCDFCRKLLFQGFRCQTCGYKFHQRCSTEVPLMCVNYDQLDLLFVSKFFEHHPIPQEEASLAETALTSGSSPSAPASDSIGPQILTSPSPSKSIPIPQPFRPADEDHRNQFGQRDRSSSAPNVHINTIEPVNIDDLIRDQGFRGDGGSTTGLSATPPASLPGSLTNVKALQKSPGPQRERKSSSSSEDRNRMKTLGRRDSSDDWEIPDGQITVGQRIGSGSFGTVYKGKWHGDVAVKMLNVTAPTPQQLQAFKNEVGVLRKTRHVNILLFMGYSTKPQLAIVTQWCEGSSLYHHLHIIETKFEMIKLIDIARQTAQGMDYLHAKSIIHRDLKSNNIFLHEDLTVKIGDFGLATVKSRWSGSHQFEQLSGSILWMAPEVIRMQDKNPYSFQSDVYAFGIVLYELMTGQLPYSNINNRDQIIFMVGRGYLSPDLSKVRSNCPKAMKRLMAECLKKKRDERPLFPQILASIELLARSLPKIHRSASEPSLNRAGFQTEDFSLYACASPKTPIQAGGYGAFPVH
Serine/threonine-protein kinase B-raf (Homo sapiens, UniProt P15056, V600E), sequence (P15056 2-766 V600E limits assumed): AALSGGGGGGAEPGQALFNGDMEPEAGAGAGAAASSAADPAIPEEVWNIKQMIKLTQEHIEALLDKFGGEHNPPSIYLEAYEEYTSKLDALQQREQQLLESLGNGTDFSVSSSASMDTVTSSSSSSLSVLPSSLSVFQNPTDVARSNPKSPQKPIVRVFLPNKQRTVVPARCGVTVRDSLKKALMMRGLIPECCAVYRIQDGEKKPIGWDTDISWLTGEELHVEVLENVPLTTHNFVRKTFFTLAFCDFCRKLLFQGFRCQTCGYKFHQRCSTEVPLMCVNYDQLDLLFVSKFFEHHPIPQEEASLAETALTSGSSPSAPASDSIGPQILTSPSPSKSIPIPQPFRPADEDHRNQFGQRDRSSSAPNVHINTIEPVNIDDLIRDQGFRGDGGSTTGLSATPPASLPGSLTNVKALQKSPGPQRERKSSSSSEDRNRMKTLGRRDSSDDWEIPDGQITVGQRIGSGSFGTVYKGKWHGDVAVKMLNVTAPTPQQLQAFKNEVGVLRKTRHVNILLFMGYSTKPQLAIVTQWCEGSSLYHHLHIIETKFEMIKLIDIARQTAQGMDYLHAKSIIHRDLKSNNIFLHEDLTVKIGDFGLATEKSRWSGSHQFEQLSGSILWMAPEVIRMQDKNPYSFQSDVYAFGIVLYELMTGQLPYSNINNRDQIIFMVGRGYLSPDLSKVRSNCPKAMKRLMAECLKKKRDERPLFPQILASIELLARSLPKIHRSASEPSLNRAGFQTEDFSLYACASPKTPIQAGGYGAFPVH

Consider `Nc1nccn2c(-c3cccc(NC(=O)Nc4ccc(F)c(Cl)c4)c3)cnc12`, for which the half-inhibitory concentration (IC50) (commonly the midpoint of a concentration-inhibition curve) in test [1] amounted to 4340 nM.
`O=C(Nc1cccc(-c2cnc3c(NC(=O)c4ccc(Br)cc4)nccn23)c1)Nc1ccc(F)cc1F` gave a half-inhibitory concentration (IC50) in [1] of 3750 nM.
Consider `O=C(Nc1cccc(-c2cnc3c(NC(=O)c4cc(C(F)(F)F)cc(C(F)(F)F)c4)nccn23)c1)Nc1ccc(F)cc1F`, for which the half-maximal inhibitory concentration (IC50) in [1] is 110 nM.
Still for that read-out and setting: the figure for `O=C(Nc1cccc(-c2cnc3c(NC(=O)c4ccc(F)c(C(F)(F)F)c4)nccn23)c1)Nc1ccc(F)cc1F` is 410 nM; for `Nc1nccn2c(-c3cccc(NC(=O)Nc4ccc(F)cc4F)c3)cnc12` it is 920 nM; for `O=C(Nc1cccc(-c2cnc3c(NC(=O)c4cccc(C(F)(F)F)c4)nccn23)c1)Nc1ccc(Cl)c(C(F)(F)F)c1` it is 560 nM.
`O=C(Nc1cccc(-c2cnc3c(NC(=O)c4ccc(F)c(C(F)(F)F)c4)nccn23)c1)Nc1ccc(Cl)c(C(F)(F)F)c1`: the IC50 was 60 nM in test [1], above 12500 nM in [2] and 5010 nM in test [3].
Consider `Nc1nccn2c(-c3cccc(NC(=O)Nc4cc(C(F)(F)F)cc(C(F)(F)F)c4)c3)cnc12`, for which the IC50 in test [1] worked out at 9060 nM.
Consider `O=C(Nc1cccc(-c2cnc3c(NC(=O)c4ccc(C(F)(F)F)cc4)nccn23)c1)Nc1ccc(Cl)c(C(F)(F)F)c1`, for which it took 1750 nM to reach half-maximal inhibition in test [1] (IC50).
In the case of `O=C(Nc1cccc(-c2cnc3c(NC(=O)c4ccccc4)nccn23)c1)Nc1ccc(F)cc1F`, the concentration for half-maximal inhibition (IC50) in test [1] was found to be 1990 nM.
Same read-out and setting: as for `Nc1nccn2c(-c3cccc(NC(=O)Nc4cccc(Cl)c4)c3)cnc12`, the figure is 5010 nM.
Still for that read-out and setting: the figure for `O=C(Nc1cccc(-c2cnc3c(NC(=O)c4ccccc4)nccn23)c1)Nc1ccc(Cl)c(C(F)(F)F)c1` is 1410 nM; for `O=C(Nc1cccc(-c2cnc3c(NC(=O)c4ccc(Cl)c(Cl)c4)nccn23)c1)Nc1ccc(F)cc1F` it is 1890 nM.
On the same count and under the same terms, as for `O=C(Nc1cccc(-c2cnc3c(NC(=O)c4cc(Cl)c(F)c(Cl)c4)nccn23)c1)Nc1ccc(F)cc1F`, the figure is 390 nM.
As for `O=C(Nc1cccc(-c2cnc3c(NC(=O)c4cc(Cl)cc(Cl)c4)nccn23)c1)Nc1ccc(F)cc1F`, the half-maximal inhibitory concentration (IC50) in test [1] was 60 nM; in [2] it was above 12500 nM; in test [3], above 12500 nM; in test [4] it was 2610 nM; in [5] it was 4170 nM; in test [6], 2770 nM. Besides, the half-inhibitory concentration (IC50) in test [7] stood at 2560 nM; in test [8], 880 nM; in test [9] it was 620 nM.
The molecule `O=C(Nc1cccc(-c2cnc3c(NC(=O)c4ccc(F)c(Cl)c4)nccn23)c1)Nc1ccc(F)cc1F` returned an IC50 in test [1] of 1550 nM.
For `Nc1nccn2c(-c3cccc(NC(=O)Nc4ccc(Cl)c(C(F)(F)F)c4)c3)cnc12`, the midpoint of inhibition in test [1], the IC50, lay at 11200 nM.
`O=C(Nc1cccc(-c2cnc3c(NC(=O)c4ccc(Cl)c(C(F)(F)F)c4)nccn23)c1)Nc1ccc(F)cc1F`: in [1], the IC50 is 800 nM.
Turning to `O=C(Nc1cccc(-c2cnc3c(NC(=O)c4cc(F)cc(F)c4)nccn23)c1)Nc1ccc(Cl)c(C(F)(F)F)c1`, the half-inhibitory concentration (IC50) in test [1] was 1940 nM.
Still for that read-out and setting: as for `Nc1nccn2c(-c3cccc(NC(=O)Nc4cccc(Cl)c4Cl)c3)cnc12`, the figure is 1270 nM.
Consider `O=C(Nc1cccc(-c2cnc3c(NC(=O)c4cc(Cl)cc(Cl)c4)nccn23)c1)c1ccc(Cl)c(C(F)(F)F)c1`, for which the IC50 in test [1] is 40 nM; in test [2] it was above 12500 nM; in [3], above 12500 nM; in test [4], 3230 nM; in [5], 4210 nM; in test [6] it was 3610 nM. Also, the values for the IC50 in [7], in test [8] and in test [9] were 3630 nM, 1810 nM and 830 nM, respectively.
In test [1], `O=C(Nc1cccc(-c2cnc3c(NC(=O)c4ccc(F)c(Cl)c4)nccn23)c1)Nc1ccc(Cl)c(C(F)(F)F)c1` registered an IC50 of 1280 nM.
`O=C(Nc1cccc(-c2cnc3c(NC(=O)c4cc(F)cc(F)c4)nccn23)c1)Nc1ccc(F)cc1F` yielded an IC50 in [1] of 5820 nM.
`Cc1ccc(NC(=O)Nc2cccc(-c3cnc4c(N)nccn34)c2)cc1` gave an IC50 in [1] of 2700 nM.
In [1], `O=C(Nc1cccc(-c2cnc3c(NC(=O)c4cccc(Cl)c4Cl)nccn23)c1)Nc1ccc(F)cc1F` returned a 50% inhibitory concentration (IC50) of 170 nM.
In turn, `O=C(Nc1cccc(-c2cnc3c(NC(=O)c4ccc(OC(F)(F)F)cc4)nccn23)c1)Nc1ccc(F)cc1F` came in with a half-maximal inhibitory concentration (IC50) in test [1] of 3790 nM.
In test [1], `Nc1nccn2c(-c3cccc(NC(=O)Nc4ccc(C(F)(F)F)cc4)c3)cnc12` returned an IC50 of 1100 nM.
Regarding `Cc1ccc(C(=O)Nc2nccn3c(-c4cccc(NC(=O)Nc5ccc(F)cc5F)c4)cnc23)cc1Cl`, half-maximal inhibition in test [1] (IC50) was put at 1980 nM.
In the case of `O=C(Nc1cccc(-c2cnc3c(NC(=O)c4cc(C(F)(F)F)cc(C(F)(F)F)c4)nccn23)c1)Nc1ccc(Cl)c(C(F)(F)F)c1`, the half-inhibitory concentration (IC50) in test [1] is 10 nM; in test [2], above 12500 nM; in test [3] it was above 12500 nM; in [4] it was 10400 nM; in test [5], 7550 nM; in [6], 11600 nM. In addition, the IC50 turned out to be 14600 nM in [7], 5310 nM in [8] and 6350 nM in [9].
`Nc1nccn2c(-c3cccc(NC(=O)Nc4ccc(Br)cc4)c3)cnc12` displayed a 50% inhibitory concentration (IC50) in test [1] of 4640 nM.
The same measure, in the same setting: the figure for `Nc1nccn2c(-c3cccc(NC(=O)Nc4ccccc4)c3)cnc12` is 1140 nM; for `Cc1ccc(C(=O)Nc2nccn3c(-c4cccc(NC(=O)Nc5ccc(Cl)c(C(F)(F)F)c5)c4)cnc23)cc1Cl` it is 1160 nM.
The molecule `Cc1cc(C)cc(C(=O)Nc2nccn3c(-c4cccc(NC(=O)Nc5ccc(F)cc5F)c4)cnc23)c1` gave a concentration for half-maximal inhibition (IC50) in test [1] of 120 nM.
On to `Nc1nccn2c(-c3cccc(NC(=O)Nc4cccc(C(F)(F)F)c4)c3)cnc12`, for which the half-inhibitory concentration (IC50) in [1] worked out at 5230 nM.
Molecule `COc1ccc(NC(=O)Nc2cccc(-c3cnc4c(N)nccn34)c2)cc1` showed a half-inhibitory concentration (IC50) in [1] of 3000 nM.
The molecule `O=C(Nc1cccc(-c2cnc3c(NC(=O)c4cccc(C(F)(F)F)c4)nccn23)c1)Nc1ccc(F)cc1F` gave an IC50 in test [1] of 440 nM.
The same measure, in the same setting: the figure for `O=C(Nc1cccc(-c2cnc3c(NC(=O)c4ccc(C(F)(F)F)cc4)nccn23)c1)Nc1ccc(F)cc1F` is 2730 nM.
With `O=C(Nc1cccc(-c2cnc3c(NC(=O)c4cc(Cl)cc(Cl)c4)nccn23)c1)Nc1ccc(Cl)c(C(F)(F)F)c1`, the IC50 was 30 nM in [1]; above 12500 nM in test [2]; above 12500 nM in test [3]; 8440 nM in [4]; 8580 nM in test [5]; 11600 nM in [6]. Also, the values for the IC50 in test [7], in test [8] and in test [9] were 8010 nM, 9510 nM and 10000 nM, respectively.
`O=C(Nc1cccc(-c2cnc3c(NC(=O)c4cccc(OC(F)(F)F)c4)nccn23)c1)Nc1ccc(F)cc1F` displayed a half-inhibitory concentration (IC50) in test [1] of 950 nM.
`CCCS(=O)(=O)Nc1ccc(F)c(C(=O)c2c[nH]c3ncc(-c4ccc(Cl)cc4)cc23)c1F` [VEMURAFENIB] showed an IC50 in test [1] of 370 nM.
